This is an account of results in ChEMBL document CHEMBL1629545, “A morpholino oligomer targeting highly conserved internal ribosome entry site sequence is able to inhibit multiple species of picornavirus” (Antimicrob Agents Chemother, 2008).

One data set relates to Poliovirus 1. As to the kind of experiment: Antiviral activity against Human poliovirus type 1 infected in Human HeLa cell assessed as inhibition of translation at 10 ug/ml by luciferase reporter gene assay. The data set is classed as functional, organism-based. In outline: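 In-cell translation control: HeLa cells electroporated with 20 μg PV1-Luc replicon RNA were placed in medium with 10 μg/ml puromycin at 37°C in 5% CO2. Luciferase in lysates was read by luminometer at hourly time points after transfection. Two experiments were averaged.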
Background: In a reporter assay the amount or activity of a reporter protein is the signal.

Data set [1] has as its system HeLa. Description: Cytotoxicity against human HeLa cells at 10 uM by MTS assay. The format is cell-based. In outline: (§1)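 HeLa cells at ~80% confluence, uninfected, exposed to 1–100 μM PPMO or water (mock) in serum-free DMEM-F-12 (1:1) for 24 h. MTS reagent was added for 4 h and absorbance read at 492 nm. Viability was expressed as percent of water-treated cells (set to 100%), averaged over 12 wells.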

The subject of data set [2] is HeLa. As to the kind of experiment: Cytotoxicity against human HeLa cells 10 uM after 24 hrs by MTS assay. The format is cell-based. An outline of the steps:
as §1

The subject of another data set is SK-N-MC. Description: Cytotoxicity against human SK-N-MC cell at 10 uM after 24 hrs by MTS assay. The data set is classed as cell-based. On the technique in general: Tetrazolium dyes change colour on reduction, which living cells bring about.
In the next data set the test system is Vero. Description: Cytotoxicity against African green monkey Vero cells at 10 uM after 24 hrs by MTS assay. The data set is classed as cell-based. Conditions: chlorocebus sabaeus.
Data set [3] has as its system HeLa. As to the kind of experiment: Cytotoxicity against human HeLa cells at 10 uM after 48 hrs by MTS assay. The data set is classed as cell-based. In outline:
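Time-course viability: uninfected HeLa cells were kept in 10 μM PPMO in DMEM-F-12 and assayed at time points from 10 to 69 h after treatment began. Read-out was the MTS reagent for 4 h with absorbance at 492 nm. Results are given as percent of water-mock cells, each point the mean of 12 wells.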

Activity calls are given as the source filed them. No cut-off for these calls is given here.

Consider `Cc1cn([C@H]2CN(P(=O)(OC[C@@H]3CN(P(=O)(OC[C@@H]4CN(P(=O)(OC[C@@H]5CNC[C@H](n6ccc(N)nc6=O)O5)N(C)C)C[C@H](n5cnc6c(N)ncnc65)O4)N(C)C)C[C@H](n4ccc(N)nc4=O)O3)N(C)C)C[C@@H](COP(=O)(N(C)C)N3C[C@@H](COP(=O)(N(C)C)N4C[C@@H](COP(=O)(N(C)C)N5C[C@@H](COP(=O)(N(C)C)N6C[C@@H](COP(=O)(N(C)C)N7C[C@@H](COP(=O)(N(C)C)N8C[C@@H](COP(=O)(N(C)C)N9C[C@@H](COP(=O)(N(C)C)N%10C[C@@H](COP(=O)(N(C)C)N%11C[C@@H](COP(=O)(N(C)C)N%12C[C@@H](COP(=O)(N(C)C)N%13C[C@@H](COP(=O)(N(C)C)N%14C[C@@H](COP(=O)(N(C)C)N%15C[C@@H](COP(=O)(N(C)C)N%16C[C@@H](COP(=O)(N(C)C)N%17C[C@@H](COP(=O)(N(C)C)N%18C[C@@H](COP(=O)(N(C)C)N%19C[C@@H](COP(=O)(N(C)C)N%20C[C@@H](COP(=O)(N(C)C)N%21C[C@@H](COP(=O)(N(C)C)N%22C[C@@H](COP(=O)(N(C)C)N%23CCN(C(=O)CCNC(=O)CCCCCNC(=O)[C@H](CCCNC(=N)N)NC(=O)CCCCCNC(=O)[C@H](CCCNC(=N)N)NC(=O)[C@H](CCCNC(=N)N)NC(=O)CCCCCNC(=O)[C@H](CCCNC(=N)N)NC(=O)[C@H](CCCNC(=N)N)NC(=O)CCCCCNC(=O)[C@H](CCCNC(=N)N)NC(=O)[C@H](CCCNC(=N)N)NC(=O)CCCCCNC(=O)[C@@H](N)CCCNC(=N)N)CC%23)O[C@@H](n%23ccc(N)nc%23=O)C%22)O[C@@H](n%22cnc%23c(N)ncnc%23%22)C%21)O[C@@H](n%21cnc%22c(N)ncnc%22%21)C%20)O[C@@H](n%20ccc(N)nc%20=O)C%19)O[C@@H](n%19cnc%20c(=O)[nH]c(N)nc%20%19)C%18)O[C@@H](n%18ccc(N)nc%18=O)C%17)O[C@@H](n%17cnc%18c(N)ncnc%18%17)C%16)O[C@@H](n%16cnc%17c(=O)[nH]c(N)nc%17%16)C%15)O[C@@H](n%15ccc(N)nc%15=O)C%14)O[C@@H](n%14ccc(N)nc%14=O)C%13)O[C@@H](n%13cc(C)c(=O)[nH]c%13=O)C%12)O[C@@H](n%12cnc%13c(=O)[nH]c(N)nc%13%12)C%11)O[C@@H](n%11cnc%12c(=O)[nH]c(N)nc%12%11)C%10)O[C@@H](n%10cnc%11c(N)ncnc%11%10)C9)O[C@@H](n9ccc(N)nc9=O)C8)O[C@@H](n8ccc(N)nc8=O)C7)O[C@@H](n7cnc8c(N)ncnc87)C6)O[C@@H](n6ccc(N)nc6=O)C5)O[C@@H](n5ccc(N)nc5=O)C4)O[C@@H](n4cnc5c(=O)[nH]c(N)nc54)C3)O2)c(=O)[nH]c1=O` (stereo partly specified), for which, in the data set with Poliovirus 1, the outcome was inactive. Besides, the Activity result with HeLa [1] was “Non-toxic”; in the data set on HeLa [2] it was “Toxic”; in the data set on SK-N-MC, “Non-toxic”; in the data set on Vero, “Non-toxic”; in the data set with HeLa [3], “Toxic”.
